{"source": "ChEMBL document CHEMBL1629441", "about": "“Synthesis, in vitro and in vivo biological evaluation, and comprehensive understanding of structure-activity relationships of dipeptidyl boronic acid proteasome inhibitors constructed from β-amino acids” (J Med Chem, 2010)", "data": [{"test": "Inhibition of human 20S proteasome chymotrypsin-like activity by fluorimetric assay", "details": "read-out: IC50", "how_it_was_run": "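Human 20S proteasome preincubated with test compound, then Suc-Leu-Leu-Val-Tyr-AMC hydrolysis monitored 1 h at 37 °C by fluorescence (excitation 360 nm, 465 nm). Buffer pH 7.5: 20 mM Tris, 1 mM DTT, 10% glycerol, 0.02% (w/v) SDS; DMSO 3% (v/v) final. IC50 from five concentrations, each in duplicate; bortezomib standard.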", "units": {"IC50": "nM"}, "values": [{"compound": "COc1ccccc1C(CC(=O)N[C@@H](CC(C)C)B(O)O)NC(=O)c1cccnc1", "note": "(stereo not given in full)", "IC50": 87}, {"compound": "COc1cccc(C(CC(=O)N[C@@H](CC(C)C)B(O)O)NC(=O)c2cccnc2)c1", "note": "(stereo not given in full)", "IC50": 19}, {"compound": "CC(C)C[C@H](NC(=O)CC(NC(=O)c1cccnc1)c1cccc([N+](=O)[O-])c1)B(O)O", "note": "(stereo not given in full)", "IC50": 26.9}, {"compound": "CC(C)C[C@H](NC(=O)CC(NC(=O)c1cccnc1)c1ccc([N+](=O)[O-])cc1)B(O)O", "note": "(stereo not given in full)", "IC50": 7300}, {"compound": "Cc1ccccc1C(CC(=O)N[C@@H](CC(C)C)B(O)O)NC(=O)c1cccnc1", "note": "(stereo not given in full)", "IC50": 1250}, {"compound": "Cc1cccc(C(CC(=O)N[C@@H](CC(C)C)B(O)O)NC(=O)c2cccnc2)c1", "note": "(stereo not given in full)", "IC50": 50.1}, {"compound": "CCCC[C@H](NC(=O)CC(NC(=O)c1ccccc1)c1cccc(F)c1)B(O)O", "note": "(stereo not given in full)", "IC50": 1250}, {"compound": "O=C(CC(NC(=O)c1ccccc1)c1cccc(F)c1)N[C@@H](Cc1ccccc1)B(O)O", "note": "(stereo not given in full)", "IC50": 1200}, {"compound": "O=C(CC(NC(=O)c1ccccc1)c1cccc(F)c1)N[C@@H](Cc1ccccc1F)B(O)O", "note": "(stereo not given in full)", "IC50": 301}, {"compound": "O=C(CC(NC(=O)c1ccccc1)c1cccc(Cl)c1)N[C@@H](Cc1ccccc1)B(O)O", "note": "(stereo not given in full)", "IC50": 1620}, {"compound": "Cc1cccc(C[C@H](NC(=O)CC(NC(=O)c2ccccc2)c2cccc(F)c2)B(O)O)c1", "note": "(stereo not given in full)", "IC50": 120}, {"compound": "O=C(CC(NC(=O)c1ccccc1)c1cccc(F)c1)N[C@@H](Cc1cccc(F)c1)B(O)O", "note": "(stereo not given in full)", "IC50": 131}, {"compound": "Cc1ccc(C[C@H](NC(=O)CC(NC(=O)c2ccccc2)c2cccc(F)c2)B(O)O)cc1", "note": "(stereo not given in full)", "IC50": 501}, {"compound": "O=C(CC(NC(=O)c1ccccc1)c1cccc(F)c1)N[C@@H](Cc1ccc(F)cc1)B(O)O", "note": "(stereo not given in full)", "IC50": 75.8}, {"compound": "CCCC[C@H](NC(=O)CC(NC(=O)c1ccccc1)c1cccc(Cl)c1)B(O)O", "note": "(stereo not given in full)", "IC50": 316}, {"compound": "O=C(CC(NC(=O)c1ccccc1)c1cccc(Cl)c1)N[C@@H](Cc1ccccc1F)B(O)O", "note": "(stereo not given in full)", "IC50": 371}, {"compound": "Cc1ccc(C[C@H](NC(=O)CC(NC(=O)c2ccccc2)c2cccc(Cl)c2)B(O)O)cc1", "note": "(stereo not given in full)", "IC50": 1150}, {"compound": "O=C(CC(NC(=O)c1ccccc1)c1cccc(Cl)c1)N[C@@H](Cc1ccc(F)cc1)B(O)O", "note": "(stereo not given in full)", "IC50": 194}, {"compound": "CCCC[C@H](NC(=O)CC(NC(=O)c1cccnc1)c1cccc(OC)c1)B(O)O", "note": "(stereo not given in full)", "IC50": 1480}, {"compound": "COc1cccc(C(CC(=O)N[C@@H](Cc2ccccc2)B(O)O)NC(=O)c2cccnc2)c1", "note": "(stereo not given in full)", "IC50": 1090}, {"compound": "COc1cccc(C(CC(=O)N[C@@H](Cc2ccccc2F)B(O)O)NC(=O)c2cccnc2)c1", "note": "(stereo not given in full)", "IC50": 602}, {"compound": "COc1cccc(C(CC(=O)N[C@@H](Cc2cccc(C)c2)B(O)O)NC(=O)c2cccnc2)c1", "note": "(stereo not given in full)", "IC50": 1770}, {"compound": "COc1cccc(C(CC(=O)N[C@@H](Cc2cccc(F)c2)B(O)O)NC(=O)c2cccnc2)c1", "note": "(stereo not given in full)", "IC50": 89.1}, {"compound": "COc1cccc(C(CC(=O)N[C@@H](Cc2ccc(C)cc2)B(O)O)NC(=O)c2cccnc2)c1", "note": "(stereo not given in full)", "IC50": 930}, {"compound": "COc1cccc(C(CC(=O)N[C@@H](Cc2ccc(F)cc2)B(O)O)NC(=O)c2cccnc2)c1", "note": "(stereo not given in full)", "IC50": 63}, {"compound": "CC(C)C[C@H](NC(=O)CC(NC(=O)c1cnccn1)c1cccc(Cl)c1)B(O)O", "note": "(stereo not given in full)", "IC50": 97.7}, {"compound": "CC(C)C[C@H](NC(=O)CC(NC(=O)c1ccc2ccccc2c1)c1cccc(Cl)c1)B(O)O", "note": "(stereo not given in full)", "IC50": 117}, {"compound": "CC(C)C[C@H](NC(=O)CC(NC(=O)[C@H]1CCCc2ccccc21)c1cccc(Cl)c1)B(O)O", "note": "(stereo not given in full)", "IC50": 21.8}, {"compound": "CC(C)C[C@H](NC(=O)CC(NC(=O)c1cccc2c1CCCC2)c1cccc(Cl)c1)B(O)O", "note": "(stereo not given in full)", "IC50": 190}, {"compound": "COc1cccc(C(CC(=O)N[C@@H](CC(C)C)B(O)O)NC(=O)[C@H]2CCCc3ccccc32)c1", "note": "(stereo not given in full)", "IC50": 28.1}, {"compound": "COc1cccc(C(CC(=O)N[C@@H](CC(C)C)B(O)O)NC(=O)c2cccc3c2CCCC3)c1", "note": "(stereo not given in full)", "IC50": 158}, {"compound": "CC(C)C[C@H](NC(=O)CC(NC(=O)c1ccccc1)c1ccccc1)B(O)O", "note": "(stereo not given in full)", "IC50": 39.8}, {"compound": "Cc1ccc(C(CC(=O)N[C@@H](CC(C)C)B(O)O)NC(=O)c2ccccc2)cc1", "note": "(stereo not given in full)", "IC50": 26.3}, {"compound": "COc1ccc(C(CC(=O)N[C@@H](CC(C)C)B(O)O)NC(=O)c2ccccc2)cc1", "note": "(stereo not given in full)", "IC50": 32.8}, {"compound": "CC(C)C[C@H](NC(=O)CC(NC(=O)c1ccccc1)c1ccc(Cl)cc1)B(O)O", "note": "(stereo not given in full)", "IC50": 20.8}]}]}
